Our source for the inhibition and IC50 values is ChEMBL document CHEMBL3396987, “Discovery and structure-activity relationship studies of N6-benzoyladenine derivatives as novel BRD4 inhibitors” (Bioorg Med Chem, 2015).

Test [1] addresses T1, Bromodomain-containing protein 4 (Homo sapiens, UniProt O60885). Particulars: at 100 µM.
Test [2] has as its target T1, Bromodomain-containing protein 4. The experiment in a line: Inhibition of BRD4 bromodomain-1 (unknown origin) by europium based LANCE TR-FRET assay. A general note: Time-resolved FRET reads energy transfer from a long-lived donor to a nearby acceptor.
Test [3] shares this target. Kind of test: Inhibition of BRD4 bromodomain-1 (unknown origin) at 300 uM by europium based LANCE TR-FRET assay. The method, boiled down: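 Run with a commercial BRD4 bromodomain 1 TR-FRET assay kit, read out as europium-based LANCE time-resolved fluorescence resonance energy transfer.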

Calls of active or inactive are those of the source. No cut-off for these calls is given here. Where only a bound is given, the exact number is not on record here.

With `C/C(=C\CNc1ncnc2[nH]cnc12)CO`, in test [1], the inhibition – broadly, the share of the control response that was lost under treatment – is “inactive”.

For `O=C(Nc1ncnc2nc[nH]c12)c1ccccc1`, half-maximal inhibition in test [2] (IC50) required 34.2 µM.

Turning to `O=C(Nc1ncnc2[nH]cnc12)c1cccc(Br)c1`, the inhibition was 44.5% in test [1] and below 50% in test [3].

Take `Cc1n[nH]c(C)c1CN1C(=O)c2ccccc2C1=O`: the inhibition entry in test [1] is “inactive”.

As to `O=C(Nc1cccc2ncccc12)c1ccccc1`, the inhibition in test [1] is 16.4%; in test [3], below 50%.

As to `O=C(c1ccccc1)N(C(=O)c1ccccc1)c1ccncn1`, the figures for the inhibition in test [1] and in test [3] were 11% and below 50%, respectively.

For `COc1ccc(C(=O)Nc2ncnc3[nH]cnc23)c(OC)c1`, the inhibition in test [1] was 40.8%; in test [3] it was below 50%.

For `COc1ccc(C(=O)Nc2ncnc3[nH]cnc23)cc1`, in test [2], half-maximal inhibition (IC50) was put at 34.5 µM.

Take `O=C(Nc1cccc2c1ncn2C(=O)c1ccccc1)c1ccccc1`: the inhibition in test [1] is 7.2%; in test [3] it was below 50%.

For the molecule `COc1ccc(C(=O)Nc2ncnc3[nH]cnc23)cc1OC`, in test [2], the IC50 (usually the concentration at which inhibition is half-maximal) amounted to 7.8 µM.

In test [2], `COc1cc(OC)c(C(=O)Nc2ncnc3[nH]cnc23)cc1OC` yielded a concentration for half-maximal inhibition (IC50) of 0.427 µM.

Regarding `Cn1cnc2c(NC(=O)c3ccccc3)ncnc21`, the inhibition in test [1] is 3.7%; in test [3], below 50%.

With `COc1cccc(C(=O)Nc2ncnc3[nH]cnc23)c1OC`, 78.6 µM corresponded to half-maximal inhibition in test [2] (IC50).

For `O=C(Nc1cccc2[nH]cnc12)c1ccccc1`, the inhibition was 4.8% in test [1] and below 50% in test [3].

In test [2], `COc1cccc(C(=O)Nc2ncnc3[nH]cnc23)c1` registered a 50% inhibitory concentration (IC50) of 63 µM.

Turning to `O=C(Nc1ncnc2[nH]cnc12)c1ccc(Br)cc1`, the inhibition in test [1] is 36.7%; in test [3], below 50%.

As to `O=C(Nc1ncnc2[nH]cnc12)c1ccccc1Br`, the inhibition in test [1] was 39%; in test [3], below 50%.

In turn, `COc1ccc(OC)c(C(=O)Nc2ncnc3[nH]cnc23)c1` had an IC50 in test [2] of 7.2 µM.

On to `CN(C)c1ccccc1C(=O)Nc1ncnc2[nH]cnc12`, for which the midpoint of inhibition in test [2], the IC50, lay at 5.6 µM.

The molecule `CCCOc1ccccc1C(=O)Nc1ncnc2[nH]cnc12` gave a concentration for half-maximal inhibition (IC50) in test [2] of 20 µM.

On to `O=C1CCC(N2C(=O)c3ccccc3C2=O)C(=O)N1` (stereo unspecified), for which the inhibition entry in test [1] is “inactive”.

`COc1cc(OC)cc(C(=O)Nc2ncnc3[nH]cnc23)c1` displayed a 50% inhibitory concentration (IC50) in test [2] of 17.9 µM.

Turning to `CSc1ccccc1C(=O)Nc1ncnc2[nH]cnc12`, the IC50 in test [2] came to 29.7 µM.

For the molecule `COc1cccc(OC)c1C(=O)Nc1ncnc2[nH]cnc12`, the inhibition in test [1] is 11.5%; in test [3], below 50%.

For the molecule `Cc1noc(C)c1N1C(=O)c2ccccc2C1=O`, in test [1], the inhibition result was “inactive”.

For the molecule `O=C(Nc1ccncn1)c1ccccc1`, the inhibition in test [1] is 5.8%; in test [3], below 50%.

Turning to `COc1ccccc1C(=O)Nc1ncnc2[nH]cnc12`, 16 µM corresponded to half-maximal inhibition in test [2] (IC50).

For `c1ccc(CNc2ncnc3[nH]cnc23)cc1`, in test [1], the inhibition entry was “inactive”.

Take `Cc1ccccc1C(=O)Nc1ncnc2[nH]cnc12`: the inhibition in test [1] is 40.4%; in test [3], below 50%.
